Experimental findings from ChEMBL document CHEMBL1159095, “Synthesis and optimization of thiadiazole derivatives as a novel class of substrate competitive c-Jun N-terminal kinase inhibitors” (Bioorg Med Chem, 2010) are described below.

The structures appear in SMILES notation. Calls of active or inactive are those of the source. The calls are words filed in the database; no cut-off is given here. Bounds are passed on as bounds.

For data set [1], the target named is T1, Mitogen-activated protein kinase 8 (Homo sapiens, UniProt P45983). Nature of the data set: Inhibition of JNK1 by TR-FRET assay. Put shortly: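 LanthaScreen TR-FRET kinase assay. JNK1 at 35 ng/mL, ATF2 substrate at 400 nM and ATP at 0.2 μM in 50 mM HEPES pH 7.5, 10 mM MgCl2, 1 mM EGTA, 0.01% Brij-35, with compound. Reaction ran 1 hr at room temperature, then terbium-labelled antibody plus EDTA were added.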
T1 sequence (P45983 whole entry): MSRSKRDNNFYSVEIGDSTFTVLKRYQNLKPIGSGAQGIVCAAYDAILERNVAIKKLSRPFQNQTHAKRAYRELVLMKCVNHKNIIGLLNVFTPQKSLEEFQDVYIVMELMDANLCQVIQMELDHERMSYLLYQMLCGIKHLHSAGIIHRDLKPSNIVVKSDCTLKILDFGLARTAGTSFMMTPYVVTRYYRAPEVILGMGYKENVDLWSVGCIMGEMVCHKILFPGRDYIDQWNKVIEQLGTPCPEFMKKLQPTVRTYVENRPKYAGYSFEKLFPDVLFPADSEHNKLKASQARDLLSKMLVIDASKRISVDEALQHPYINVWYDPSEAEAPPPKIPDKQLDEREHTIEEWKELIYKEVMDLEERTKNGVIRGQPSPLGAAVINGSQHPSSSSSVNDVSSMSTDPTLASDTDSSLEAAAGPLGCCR

Data set [2] has as its target T2, Mitogen-activated protein kinase 9 (Homo sapiens, UniProt P45984). Nature of the data set: Displacement of biotin-labeled pep-JIP1from JNK2 by DELFIA assay. Put shortly:
(§1)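 Added Eu-labelled anti-GST antibody (300 ng/ml; 1.9 nM), compound in DMSO and GST-JNK2 at 10 nM final. Incubated 1 hr at 0 °C, washed 5 times, enhancement solution added, fluorescence read after 10 min (ex 340, em 615 nm). Controls were unlabelled peptide and no-compound blanks.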
Target sequence in this assay (P45984 whole entry): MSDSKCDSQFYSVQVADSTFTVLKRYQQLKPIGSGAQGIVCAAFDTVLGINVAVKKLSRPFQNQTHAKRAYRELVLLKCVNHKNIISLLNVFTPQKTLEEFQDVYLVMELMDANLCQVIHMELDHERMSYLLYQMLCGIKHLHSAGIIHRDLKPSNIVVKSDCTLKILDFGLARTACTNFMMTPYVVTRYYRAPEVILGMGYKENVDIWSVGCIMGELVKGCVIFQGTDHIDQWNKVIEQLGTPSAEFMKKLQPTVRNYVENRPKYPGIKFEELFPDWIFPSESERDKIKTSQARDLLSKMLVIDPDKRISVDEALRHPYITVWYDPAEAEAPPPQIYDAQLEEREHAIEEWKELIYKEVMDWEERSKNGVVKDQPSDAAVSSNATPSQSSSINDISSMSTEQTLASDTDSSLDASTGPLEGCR

The target of data set [3] is T1, Mitogen-activated protein kinase 8. Nature of the data set: Inhibition of JNK1 up to 25 uM by TR-FRET assay. Put shortly: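 LanthaScreen TR-FRET kinase assay. JNK1 at 35 ng/mL, ATF2 substrate at 400 nM and ATP at 0.2 μM in 50 mM HEPES pH 7.5, 10 mM MgCl2, 1 mM EGTA, 0.01% Brij-35, with compound. Reaction ran 1 hr at room temperature, then terbium-labelled antibody plus EDTA were added. After a further hour, the 520/495 nm emission ratio was read.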

The target of data set [4] is T2, Mitogen-activated protein kinase 9. Nature of the data set: Displacement of biotin-labeled pep-JIP1from JNK2 at 50 uM by DELFIA assay. The procedure, abridged:
as §1
Target sequence in this assay (P45984 whole entry, looked up): as the sequence (P45984 whole entry) above

The target of data set [5] is RAC-alpha serine/threonine-protein kinase (Homo sapiens, UniProt P31749). Nature of the data set: Inhibition of AKT.
Chain of RAC-alpha serine/threonine-protein kinase (P31749 whole entry): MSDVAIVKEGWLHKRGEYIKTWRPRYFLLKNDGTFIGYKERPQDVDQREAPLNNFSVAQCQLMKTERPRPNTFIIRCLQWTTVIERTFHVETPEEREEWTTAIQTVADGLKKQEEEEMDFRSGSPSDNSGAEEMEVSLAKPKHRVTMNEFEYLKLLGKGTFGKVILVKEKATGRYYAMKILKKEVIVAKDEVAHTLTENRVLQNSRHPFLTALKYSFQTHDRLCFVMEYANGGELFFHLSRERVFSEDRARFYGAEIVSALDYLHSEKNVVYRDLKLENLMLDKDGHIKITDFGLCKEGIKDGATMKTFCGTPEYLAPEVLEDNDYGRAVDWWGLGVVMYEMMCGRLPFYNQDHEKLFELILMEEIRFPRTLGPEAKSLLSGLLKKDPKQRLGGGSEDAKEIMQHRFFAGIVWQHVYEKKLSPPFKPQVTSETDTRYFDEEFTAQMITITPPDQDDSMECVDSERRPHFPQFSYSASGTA
Data set [6] in a line: Permeability assessed as drug flux at pH 7.4 by PAMPA assay. Type of data set: ADME. The procedure, abridged:
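PAMPA: filter impregnated with 1-20% phospholipid in organic solvent over an acceptor plate of aqueous buffer at pH 7.4. Donor added from a 20 μM stock (DMSO <2%). An equilibrium plate was prepared in parallel, and percent flux was calculated from acceptor versus equilibrium concentrations. Reference compounds included.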

The target of data set [7] is Furin (Homo sapiens, UniProt P09958). Description: Inhibition of FURIN.
Chain of Furin (P09958 whole entry): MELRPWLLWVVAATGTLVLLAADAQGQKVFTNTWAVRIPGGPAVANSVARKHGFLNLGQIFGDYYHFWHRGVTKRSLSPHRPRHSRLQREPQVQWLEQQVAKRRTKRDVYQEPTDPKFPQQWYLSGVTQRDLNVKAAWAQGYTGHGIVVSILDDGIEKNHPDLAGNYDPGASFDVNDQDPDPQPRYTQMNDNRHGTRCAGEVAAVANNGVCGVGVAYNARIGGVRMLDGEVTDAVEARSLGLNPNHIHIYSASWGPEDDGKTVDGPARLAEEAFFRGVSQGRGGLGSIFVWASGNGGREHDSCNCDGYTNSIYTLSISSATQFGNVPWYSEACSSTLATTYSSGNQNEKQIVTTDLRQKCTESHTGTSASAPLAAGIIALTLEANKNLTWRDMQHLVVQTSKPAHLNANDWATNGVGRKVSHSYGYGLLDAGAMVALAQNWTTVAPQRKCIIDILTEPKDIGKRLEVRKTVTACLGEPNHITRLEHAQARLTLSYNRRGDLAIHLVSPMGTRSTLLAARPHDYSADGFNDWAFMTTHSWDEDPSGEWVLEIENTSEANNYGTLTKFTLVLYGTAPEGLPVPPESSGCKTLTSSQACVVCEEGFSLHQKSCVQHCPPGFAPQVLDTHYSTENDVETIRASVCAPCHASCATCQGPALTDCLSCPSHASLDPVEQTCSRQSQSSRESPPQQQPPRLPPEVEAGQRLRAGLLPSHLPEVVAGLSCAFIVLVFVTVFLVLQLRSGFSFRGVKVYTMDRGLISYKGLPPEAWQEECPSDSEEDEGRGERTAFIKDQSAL
The nature of data set [8]: Inhibition of JNK-mediated TNF-alpha-stimulated c-Jun phosphorylation by cell-based TR-FRET assay. Put shortly: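 HeLa cells stably expressing GFP-c-Jun(1-79) plated at 10000/well in Opti-MEM with 1% charcoal/dextran-treated FBS, no phenol red, and left overnight. Pretreated 60 min with compound, then stimulated 30 min with TNF-alpha at 2 ng/ml. Lysed in buffer containing 2 nM terbium anti-phospho-c-Jun (Ser73) antibody and equilibrated 1 h at room temperature. TR-FRET ratio Em520/Em490 read with excitation at 340 nm.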

Data set [9] addresses T3, Lethal factor (Bacillus anthracis, UniProt P15917).
T3 sequence (P15917 whole entry): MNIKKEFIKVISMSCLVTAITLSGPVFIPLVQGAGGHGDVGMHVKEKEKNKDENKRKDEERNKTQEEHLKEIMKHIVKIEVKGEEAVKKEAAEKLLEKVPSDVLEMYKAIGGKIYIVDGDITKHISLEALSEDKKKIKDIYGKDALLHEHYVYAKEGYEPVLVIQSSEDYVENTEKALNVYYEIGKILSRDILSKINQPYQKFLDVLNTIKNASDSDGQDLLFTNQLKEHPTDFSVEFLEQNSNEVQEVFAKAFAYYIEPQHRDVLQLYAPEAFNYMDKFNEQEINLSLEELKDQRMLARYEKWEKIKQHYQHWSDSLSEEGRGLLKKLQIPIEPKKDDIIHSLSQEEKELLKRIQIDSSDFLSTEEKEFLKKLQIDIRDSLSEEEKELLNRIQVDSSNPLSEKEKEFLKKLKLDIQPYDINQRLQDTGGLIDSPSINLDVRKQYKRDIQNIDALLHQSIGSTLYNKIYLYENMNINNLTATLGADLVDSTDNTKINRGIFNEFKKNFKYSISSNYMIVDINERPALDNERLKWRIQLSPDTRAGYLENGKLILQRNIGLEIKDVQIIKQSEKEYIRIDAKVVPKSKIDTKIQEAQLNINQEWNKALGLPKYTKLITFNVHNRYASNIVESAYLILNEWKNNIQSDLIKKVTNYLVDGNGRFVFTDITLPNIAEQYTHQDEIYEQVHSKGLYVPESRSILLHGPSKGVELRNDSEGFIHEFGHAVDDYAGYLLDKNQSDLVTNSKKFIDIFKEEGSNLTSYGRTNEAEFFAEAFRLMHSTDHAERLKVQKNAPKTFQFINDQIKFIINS
Nature of the data set: Inhibition of Bacillus anthracis anthrax lethal factor.

Data set [10] in a line: Metabolic stability in rat plasma assessed as compound remaining after 30 mins by LC/MS-MS. Conditions: read-out: Stability. Type of data set: ADME, cell-free. The procedure, abridged:
(§2)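 Compound at 1 μM (2.5% final DMSO) incubated in fresh rat plasma at 37 °C. Reactions stopped at 0, 30 and 60 min with two volumes of methanol containing internal standard, then precipitated, centrifuged and analysed by LC-MS. Percent parent remaining relative to 0 min calculated from peak-area ratios to internal standard. Run in duplicate with a plasma-labile positive control.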

Data set [11] deals with Mitogen-activated protein kinase 14 (Homo sapiens, UniProt Q16539). Nature of the data set: Inhibition of p38alpha MAPK.
Chain of Mitogen-activated protein kinase 14 (Q16539 whole entry): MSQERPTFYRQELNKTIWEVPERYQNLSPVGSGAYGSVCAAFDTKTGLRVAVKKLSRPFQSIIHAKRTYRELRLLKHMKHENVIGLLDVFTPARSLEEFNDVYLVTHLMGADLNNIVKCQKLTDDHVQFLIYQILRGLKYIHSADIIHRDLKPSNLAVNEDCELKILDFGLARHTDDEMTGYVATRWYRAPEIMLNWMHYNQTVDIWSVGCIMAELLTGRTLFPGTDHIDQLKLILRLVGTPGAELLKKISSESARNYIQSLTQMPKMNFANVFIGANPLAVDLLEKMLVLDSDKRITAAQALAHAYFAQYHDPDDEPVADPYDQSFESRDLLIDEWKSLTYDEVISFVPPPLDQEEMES
In data set [12] the target is T2, Mitogen-activated protein kinase 9. Description: Inhibition of wild-type JNK2 by isothermal calorimetry. The procedure, abridged: (§3)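 Isothermal titration calorimetry at 25 °C. C163S or wild-type JNK2 at 50 μM in 20 mM sodium phosphate pH 7.4 with 5% DMSO and 0.01% Triton X-100. Titrant at 750 μM in the same buffer.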
Target sequence in this assay (P45984 whole entry): as the sequence (P45984 whole entry) above
Data set [13] addresses Mitogen-activated protein kinase 9 (Homo sapiens, UniProt P45984, C163S). Description: Inhibition of JNK2 C163S mutant by isothermal calorimetry. Put shortly:
as §3

A short description of data set [14]: Metabolic stability in rat plasma assessed as compound remaining after 60 mins by LC/MS-MS. Type of data set: ADME, cell-free. The following applies: read-out: Stability. Put shortly:
as §2

Chain of Mitogen-activated protein kinase 9 (Homo sapiens, UniProt P45984, C163S) (P45984 whole entry C163S): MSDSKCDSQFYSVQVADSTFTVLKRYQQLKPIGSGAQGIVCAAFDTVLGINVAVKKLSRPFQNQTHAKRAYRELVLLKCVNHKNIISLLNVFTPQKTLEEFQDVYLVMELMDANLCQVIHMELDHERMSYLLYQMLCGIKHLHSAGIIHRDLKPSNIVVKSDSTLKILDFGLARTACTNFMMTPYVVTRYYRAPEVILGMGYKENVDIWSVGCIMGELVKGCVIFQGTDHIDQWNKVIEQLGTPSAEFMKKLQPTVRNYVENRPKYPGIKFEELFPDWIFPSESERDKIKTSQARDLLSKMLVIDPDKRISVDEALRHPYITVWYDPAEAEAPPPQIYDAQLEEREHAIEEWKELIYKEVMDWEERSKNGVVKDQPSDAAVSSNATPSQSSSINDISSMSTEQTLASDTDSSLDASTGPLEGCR

`CCNc1nnc(Sc2ncc([N+](=O)[O-])s2)s1`: the results for the IC50 in [1] and in data set [2] were 100 µM and 10 µM, respectively.
For the molecule `CC(C)(C)Nc1nnc(Sc2ncc([N+](=O)[O-])s2)s1`, in data set [3], the inhibition entry was “inactive”. In data set [4], the inhibition worked out at 20%.
Consider `O=[N+]([O-])c1cnc(Sc2nnc(NCC3CCCO3)s2)s1` (stereo not given), for which the values for the IC50 in [1] and in [2] were 10 µM and 0.47 µM, respectively.
Regarding `CCC(C)Nc1nnc(Sc2ncc([N+](=O)[O-])s2)s1` (stereo not given), the IC50 in data set [5] is over 100 µM; in [1] it was 3 µM; in [2], 0.14 µM; in data set [7], over 50 µM; in data set [8] it was 20 µM; in data set [9], over 100 µM. The molecule further registered an IC50 in [11] of over 100 µM. In [6], the permeability is 7.9%. For the same molecule, the remaining at 0.5 h in data set [10] was determined as 90%.
`COCCNc1nnc(Sc2ncc([N+](=O)[O-])s2)s1`: the IC50 is over 100 µM in [5]; 4.8 µM in [1]; 0.16 µM in [2]; over 50 µM in data set [7]; 8 µM in [8]; over 100 µM in [9]. The molecule also registered an IC50 in data set [11] of over 100 µM. Moreover, the Kd worked out at 2.8 µM in data set [12] and 4.2 µM in data set [13]. The permeability in data set [6] turned out to be 49.8%. In addition, the remaining at 1 h in [14] came to 35%. Further, in data set [10], the remaining at 0.5 h was 79.7%.
Turning to `CCCCNc1nnc(Sc2ncc([N+](=O)[O-])s2)s1`, the inhibition result in data set [3] was “inactive”. Besides, in data set [4], the inhibition came out at 20%.
Take `CCCNc1nnc(Sc2ncc([N+](=O)[O-])s2)s1`: the IC50 was over 100 µM in data set [5]; 6.7 µM in data set [1]; 0.29 µM in [2]; over 50 µM in [7]; over 100 µM in data set [9]; over 100 µM in data set [11]. Further, the values for the equilibrium dissociation constant (Kd) in [12] and in data set [13] were 9.4 µM and 7.2 µM, respectively. For the same molecule, in [6], the permeability came out at 30%. The remaining at 1 h in data set [14] came to 42%. Besides, in data set [10], the remaining at 0.5 h is 48.1%.
Take `O=[N+]([O-])c1cnc(Sc2nnc(O)n2-c2ccc3c(c2)OCCO3)s1`: the figures for the Kd in [12] and in data set [13] were 8.1 µM and 51.1 µM, respectively. For the same molecule, the IC50 in data set [2] was 0.5 µM. Also, the permeability in data set [6] is on record as 5.5%. In [14], the remaining at 1 h turned out to be 0%.
Turning to `COc1ccc(CNc2nnc(Sc3ncc([N+](=O)[O-])s3)s2)cc1`, the IC50 turned out to be 9.1 µM in data set [1], 0.1 µM in data set [2] and 21 µM in data set [8].
`COc1ccc(CCNc2nnc(Sc3ncc([N+](=O)[O-])s3)s2)cc1OC`: the IC50 is over 100 µM in data set [5]; 5.7 µM in data set [1]; 0.1 µM in [2]; over 50 µM in data set [7]; over 100 µM in data set [9]; over 100 µM in data set [11]. For the same molecule, the permeability in data set [6] was 76.3%. In data set [13], this molecule came in with a Kd of 1.9 µM. Also, the remaining at 1 h in [14] amounted to 68%. Moreover, in [10], the remaining at 0.5 h was determined as 6.05%.
As to `O=[N+]([O-])c1cnc(Sc2nnc(NCc3ccccc3)s2)s1`, the inhibition result in [3] was “inactive”. The inhibition in data set [4] was 20%.
